Blank lines part the entries; values can stand above or below the compound they belong to. Activity calls are given as the source filed them. No cut-off for these calls is given here.
Columns and labels:
[1] = system: HL-60; experiment: Cytotoxicity against human HL60 cells after 72 hrs by trypan blue assay; format: functional, cell-based; conditions: HL-60, 72 h
How it was run: (§1)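 A-431, HeLa and HL-60 cells at 4×10^4 per well, incubated 24 h. HeLa and A-431 then received fresh medium. Graded compound concentrations were added for a further 72 h at 37 °C, 5% CO2. Viability was counted by Trypan blue exclusion. IC50 is the concentration giving 50% reduction in cell number versus control: ≥3 independent experiments, triplicate samples, mean ± SD.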

[2] = system: Craf/Cmyc; experiment: Induction apoptosis in mouse Craf/Cmyc cells assessed as ROS production at 10 uM/L using DCFH-DA by flow cytometry relative to control; format: functional, cell-based
How it was run: (§2)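 Transgenic mouse cells exposed to compound at 10 µmol/L. ROS generation was measured by flow cytometry using the probe DCFH-DA.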

[3] = Induction apoptosis in mouse Craf/Cmyc cells assessed as relative caspase activity at 10 uM/L after 2 hrs by rhodamine 110 fluorescence assay; format: functional
How it was run: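 Cells were pretreated with compound (10 µmol/L) for 2 h. The cell-permeable caspase substrate (Asp)2-rhodamine 110 (10 µmol/L) was then added for 2 h more. Caspase cleavage releases fluorescent rhodamine 110, and the read-out was mean fluorescence.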

[4] = system: A2C12; experiment: Cytotoxicity against mouse A2C12 cells after 24 to 96 hrs by MTS assay; format: functional, cell-based
How it was run: (§3)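 Mouse transgenic lines plated at 10^3 cells/well and left 24 h to attach. Drugs diluted in medium were added for 24 or 96 h. CellTiter 96 AQueous One (MTS) reagent was then added for 1 h at 37 °C, with absorbance read at 490 nm. Each condition was run in quintuplicate, and cytotoxicity was expressed as percent of controls.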

[5] = system: A2B1; experiment: Cytotoxicity against mouse A2B1 cells after 24 to 96 hrs by MTS assay; format: functional, cell-based; how it was run: as §3
[6] = system: yD1; experiment: Induction apoptosis in mouse yD1 cells assessed as ROS production at 10 uM/L using DCFH-DA by flow cytometry relative to control; format: functional, cell-based; how it was run: as §2
[7] = system: yB8; experiment: Cytotoxicity against mouse yB8 cells after 24 to 96 hrs by MTS assay; format: functional, cell-based; how it was run: as §3
[8] = species on record: Mus musculus; experiment: Cytotoxicity against mouse betaD10 cells after 24 to 96 hrs by MTS assay; format: functional, cell-based; how it was run: as §3
[9] = system: Nucleic Acid; experiment: Binding affinity to salmon testes DNA by linear flow dichroism analysis; format: nucleic-acid assay; conditions: Salmonidae
How it was run: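 Salmon testes DNA (1.9 × 10^-3 M) in ETN buffer (10 mM Tris, 10 mM NaCl, 1 mM EDTA, pH 7). Linear dichroism spectra were recorded at 25 °C over a range of [drug]/[DNA] ratios on a spectropolarimeter converted for LD.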

[10] = system: B3; experiment: Cytotoxicity against mouse B3 cells after 24 to 96 hrs by MTS assay; format: functional, cell-based; how it was run: as §3
[11] = system: A-431; experiment: Cytotoxicity against human A431 cells after 72 hrs by trypan blue assay; format: functional, cell-based; conditions: A-431, 72 h; how it was run: as §1
[12] = system: yA7; experiment: Cytotoxicity against mouse yA7 cells after 24 to 96 hrs by MTS assay; format: functional, cell-based; how it was run: as §3
[13] = species on record: Mus musculus; experiment: Cytotoxicity against mouse betaD5 cells after 24 to 96 hrs by MTS assay; format: functional, cell-based; how it was run: as §3
[14] = system: A2C12; experiment: Induction apoptosis in mouse A2C12 cells assessed as ROS production at 10 uM/L using DCFH-DA by flow cytometry relative to control; format: functional, cell-based; how it was run: as §2
[15] = species on record: Mus musculus; experiment: Induction apoptosis in mouse betaD5 cells assessed as ROS production at 10 uM/L using DCFH-DA by flow cytometry relative to control; format: functional, cell-based; how it was run: as §2
[16] = system: Craf/Cmyc; experiment: Cytotoxicity against mouse Craf/Cmyc cells after 24 to 96 hrs by MTS assay; format: functional, cell-based; how it was run: as §3
[17] = species on record: Bos taurus; experiment: Inhibition of calf thymus topoisomerase 1-mediated relaxation of supercoiled pBR322 at 100 uM after 60 mins using ethidium bromide staining by agarose gel electrophoresis
How it was run: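 Supercoiled pBR322 (0.25 µg) with 2 U calf thymus topoisomerase I and test compound, 60 min at 37 °C in 20 µl reaction buffer. Stopped with SDS/bromophenol blue/glycerol plus 50 µg/mL proteinase K, 30 min at 37 °C. Run on 1% agarose at room temperature, stained with ethidium bromide 1 µg/mL in TAE, imaged under UV.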

[18] = system: yD12; experiment: Cytotoxicity against mouse yD12 cells after 24 to 96 hrs by MTS assay; format: functional, cell-based; how it was run: as §3
[19] = target: DNA topoisomerase 2-alpha (Homo sapiens) (UniProt P11388); experiment: Inhibition of human recombinant topoisomerase 2alpha-mediated relaxation of supercoiled pBR322 at up to 100 uM after 60 mins using ethidium bromide staining by agarose gel electrophoresis
How it was run: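 Supercoiled pBR322 (0.25 µg) with 1 U human recombinant topoisomerase IIα and test compound, 60 min at 37 °C in 20 µl reaction buffer. Stopped with SDS/bromophenol blue/glycerol plus 50 µg/mL proteinase K, 30 min at 37 °C. Separated on 1% agarose at room temperature, ethidium bromide stained (1 µg/mL, TAE), UV-visualized.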

[20] = system: HeLa; experiment: Cytotoxicity against human HeLa cells after 72 hrs by trypan blue assay; format: functional, cell-based; how it was run: as §1
[21] = system: yA3; experiment: Cytotoxicity against mouse yA3 cells after 24 to 96 hrs by MTS assay; format: functional, cell-based; how it was run: as §3
[22] = system: yA3; experiment: Induction apoptosis in mouse yA3 cells assessed as ROS production at 10 uM/L using DCFH-DA by flow cytometry relative to control; format: functional, cell-based; how it was run: as §2
[23] = system: B3; experiment: Induction apoptosis in mouse B3 cells assessed as ROS production at 10 uM/L using DCFH-DA by flow cytometry relative to control; format: functional, cell-based; how it was run: as §2
[24] = system: yA7; experiment: Induction apoptosis in mouse yA7 cells assessed as ROS production at 10 uM/L using DCFH-DA by flow cytometry relative to control; format: functional, cell-based; how it was run: as §2
[25] = system: HUVEC; experiment: Antiangiogenic activity in HUVEC cocultured with human PaSMC assessed as reduction of total tube length at 125 nM after 72 hrs; format: functional; set-up: scale not given: the % may be the effect or the level left
How it was run: (§4)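 Primary HUVEC (passage 5, retrovirally labelled with RFP) and pulmonary artery vSMC (passage 5) co-seeded at 5×10^4 PaSMC plus 10×10^3 HUVEC per well in EGM-2, briefly spun at 200 g, attached 3 h. Compounds were then added at final 2–200 nM, two replicates per concentration. Networks formed over 72 h at 37 °C, 5% CO2, followed by automated imaging and image analysis of tube formation.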

[26] = system: HUVEC; experiment: Antiangiogenic activity in HUVEC cocultured with human PaSMC assessed as morphological changes up to 200 nM after 72 hrs; format: functional, cell-based; how it was run: as §4
[27] = system: yD12; experiment: Induction apoptosis in mouse yD12 cells assessed as ROS production at 10 uM/L using DCFH-DA by flow cytometry relative to control; format: functional, cell-based; how it was run: as §2
[28] = system: yB8; experiment: Induction apoptosis in mouse yB8 cells assessed as ROS production at 10 uM/L using DCFH-DA by flow cytometry relative to control; format: functional, cell-based; how it was run: as §2
[29] = species on record: Mus musculus; experiment: Induction apoptosis in mouse betaD10 cells assessed as ROS production at 10 uM/L using DCFH-DA by flow cytometry relative to control; format: functional, cell-based; how it was run: as §2

Sequence of DNA topoisomerase 2-alpha (Homo sapiens) (P11388 whole entry): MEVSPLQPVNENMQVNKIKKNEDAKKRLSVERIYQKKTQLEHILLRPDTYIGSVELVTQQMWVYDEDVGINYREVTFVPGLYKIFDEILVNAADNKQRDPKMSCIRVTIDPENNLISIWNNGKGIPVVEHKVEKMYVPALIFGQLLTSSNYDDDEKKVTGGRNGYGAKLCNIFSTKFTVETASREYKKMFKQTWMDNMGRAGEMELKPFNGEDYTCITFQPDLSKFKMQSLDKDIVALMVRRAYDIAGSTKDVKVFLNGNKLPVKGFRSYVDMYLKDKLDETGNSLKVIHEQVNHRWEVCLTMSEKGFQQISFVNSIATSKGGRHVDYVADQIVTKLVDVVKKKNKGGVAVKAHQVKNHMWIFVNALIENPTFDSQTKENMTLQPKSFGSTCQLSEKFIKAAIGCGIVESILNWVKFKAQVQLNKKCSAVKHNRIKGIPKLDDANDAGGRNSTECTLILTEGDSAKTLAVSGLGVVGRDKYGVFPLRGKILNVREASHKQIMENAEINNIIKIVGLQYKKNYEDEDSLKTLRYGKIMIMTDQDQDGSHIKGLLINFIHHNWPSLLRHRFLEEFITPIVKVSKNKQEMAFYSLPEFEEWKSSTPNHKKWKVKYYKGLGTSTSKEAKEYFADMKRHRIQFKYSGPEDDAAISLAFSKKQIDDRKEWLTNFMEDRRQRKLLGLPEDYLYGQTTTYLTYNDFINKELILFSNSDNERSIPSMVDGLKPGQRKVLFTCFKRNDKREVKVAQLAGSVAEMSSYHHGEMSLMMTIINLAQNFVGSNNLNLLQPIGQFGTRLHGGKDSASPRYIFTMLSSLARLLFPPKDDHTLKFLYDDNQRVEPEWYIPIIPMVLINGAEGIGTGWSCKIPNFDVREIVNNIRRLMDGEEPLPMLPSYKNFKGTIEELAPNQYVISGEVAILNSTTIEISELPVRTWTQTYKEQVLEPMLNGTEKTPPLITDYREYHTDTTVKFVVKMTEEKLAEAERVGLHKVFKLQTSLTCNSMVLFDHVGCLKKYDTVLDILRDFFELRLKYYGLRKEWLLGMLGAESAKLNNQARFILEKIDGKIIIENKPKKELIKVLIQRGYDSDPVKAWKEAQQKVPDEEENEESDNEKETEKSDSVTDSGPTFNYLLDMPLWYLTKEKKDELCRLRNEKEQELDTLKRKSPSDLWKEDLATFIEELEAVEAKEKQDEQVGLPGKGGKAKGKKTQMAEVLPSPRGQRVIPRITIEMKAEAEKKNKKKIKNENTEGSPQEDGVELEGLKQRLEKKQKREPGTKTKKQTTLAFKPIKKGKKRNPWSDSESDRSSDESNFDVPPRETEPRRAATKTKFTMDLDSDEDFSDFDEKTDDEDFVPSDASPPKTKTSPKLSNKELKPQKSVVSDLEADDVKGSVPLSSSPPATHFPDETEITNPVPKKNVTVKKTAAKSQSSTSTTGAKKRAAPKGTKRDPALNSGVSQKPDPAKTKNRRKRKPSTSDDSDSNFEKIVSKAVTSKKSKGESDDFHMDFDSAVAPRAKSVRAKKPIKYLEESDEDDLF

Activity [9]: inactive
Activity [17]: inactive
Activity [19]: inactive
SMILES: CC[C@@]1(OC(=O)NCCNC(=O)CCCCCCCCC(=O)NCCNC(=O)O[C@]2(CC)C(=O)OCc3c2cc2n(c3=O)Cc3cc4ccccc4nc3-2)C(=O)OCc2c1cc1n(c2=O)Cc2cc3ccccc3nc2-1
IC50 [1]: 420 nM
Activity [2]: Active
fold change (FC) [3]: 8
Activity [4]: Active
Activity [5]: Active
Activity [6]: Active
Activity [7]: Active
Activity [8]: Active
Activity [10]: Active
IC50 [11]: 80 nM
Activity [12]: Active
Activity [13]: Active
Activity [14]: Active
Activity [15]: Active
Activity [16]: Active
Activity [18]: Active
IC50 [20]: 300 nM
Activity [21]: Active
Activity [22]: Active
Activity [23]: Active

Activity [9]: inactive
Activity [17]: inactive
Activity [19]: inactive
SMILES: CC[C@@]1(OC(=O)NCCNC(=O)CCCSSCCCC(=O)NCCNC(=O)O[C@]2(CC)C(=O)OCc3c2cc2n(c3=O)Cc3cc4ccccc4nc3-2)C(=O)OCc2c1cc1n(c2=O)Cc2cc3ccccc3nc2-1
IC50 [1]: 290 nM
Activity [2]: Active
Activity [4]: Active
Activity [5]: Active
Activity [6]: Active
Activity [7]: Active
Activity [8]: Active
Activity [10]: Active
IC50 [11]: 30 nM
Activity [24]: Active
Activity [12]: Active
Activity [13]: Active
Activity [25]: 50%
Activity [26]: inactive
Activity [14]: Active
Activity [15]: Active
Activity [27]: Active
Activity [16]: Active
Activity [18]: Active
Activity [28]: Active
Activity [29]: Active
IC50 [20]: 170 nM
Activity [21]: Active
Activity [22]: Active
Activity [23]: Active

— ChEMBL document CHEMBL1629436, “Synthesis and biological evaluation of new camptothecin derivatives obtained by modification of position 20” (Bioorg Med Chem, 2010)
